Data on one compound can be found in PMC8861878 (The Journal of pharmacy and pharmacology, 2020).

One data set deals with T1, UGT1A6 (Homo sapiens, UniProt P19224).
T1 sequence (P19224 27-532): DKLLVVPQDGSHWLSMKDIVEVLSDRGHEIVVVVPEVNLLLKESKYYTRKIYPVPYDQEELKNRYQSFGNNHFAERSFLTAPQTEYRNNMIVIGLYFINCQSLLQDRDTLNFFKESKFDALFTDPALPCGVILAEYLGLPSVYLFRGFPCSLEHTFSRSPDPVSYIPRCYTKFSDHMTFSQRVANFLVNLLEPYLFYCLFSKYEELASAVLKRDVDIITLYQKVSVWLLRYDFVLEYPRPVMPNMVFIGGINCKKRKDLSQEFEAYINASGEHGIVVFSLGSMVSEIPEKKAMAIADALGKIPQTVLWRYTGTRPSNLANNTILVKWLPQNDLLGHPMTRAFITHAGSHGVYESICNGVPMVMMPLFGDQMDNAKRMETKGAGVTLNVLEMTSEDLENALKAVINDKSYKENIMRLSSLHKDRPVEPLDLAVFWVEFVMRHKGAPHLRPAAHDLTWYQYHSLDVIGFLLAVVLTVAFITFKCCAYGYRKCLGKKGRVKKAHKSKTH
The experiment in a line: Glucuronidation of isobavachin by recombinant UGT1A6, enzyme kinetics. The data set is classed as in vitro ADME. The conditions noted are these: substrate inhibition constant, substrate inhibition model.

The next data set has as its target T2, UGT1A8 (Homo sapiens, UniProt Q9HAW9).
T2 sequence (Q9HAW9 26-530): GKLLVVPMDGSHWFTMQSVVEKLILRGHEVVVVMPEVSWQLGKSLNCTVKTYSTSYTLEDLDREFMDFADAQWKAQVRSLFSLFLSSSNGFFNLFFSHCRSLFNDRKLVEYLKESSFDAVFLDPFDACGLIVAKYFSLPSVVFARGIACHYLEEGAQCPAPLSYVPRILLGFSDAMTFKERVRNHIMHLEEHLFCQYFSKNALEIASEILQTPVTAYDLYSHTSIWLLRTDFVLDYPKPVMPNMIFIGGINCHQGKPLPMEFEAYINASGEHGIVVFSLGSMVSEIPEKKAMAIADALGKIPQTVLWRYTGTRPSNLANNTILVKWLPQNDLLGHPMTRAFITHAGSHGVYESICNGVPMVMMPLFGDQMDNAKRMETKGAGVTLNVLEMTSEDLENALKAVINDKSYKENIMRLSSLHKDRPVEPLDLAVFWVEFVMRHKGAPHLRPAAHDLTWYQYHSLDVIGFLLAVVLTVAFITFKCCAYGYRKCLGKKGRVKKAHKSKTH
The experiment in a line: Glucuronidation of isobavachin by recombinant UGT1A8, enzyme kinetics. The data set is classed as in vitro ADME. Particulars: formation of G1, substrate inhibition model.

The next data set concerns the target T3, UGT1A9 (Homo sapiens, UniProt O60656).
T3 sequence (O60656 26-530): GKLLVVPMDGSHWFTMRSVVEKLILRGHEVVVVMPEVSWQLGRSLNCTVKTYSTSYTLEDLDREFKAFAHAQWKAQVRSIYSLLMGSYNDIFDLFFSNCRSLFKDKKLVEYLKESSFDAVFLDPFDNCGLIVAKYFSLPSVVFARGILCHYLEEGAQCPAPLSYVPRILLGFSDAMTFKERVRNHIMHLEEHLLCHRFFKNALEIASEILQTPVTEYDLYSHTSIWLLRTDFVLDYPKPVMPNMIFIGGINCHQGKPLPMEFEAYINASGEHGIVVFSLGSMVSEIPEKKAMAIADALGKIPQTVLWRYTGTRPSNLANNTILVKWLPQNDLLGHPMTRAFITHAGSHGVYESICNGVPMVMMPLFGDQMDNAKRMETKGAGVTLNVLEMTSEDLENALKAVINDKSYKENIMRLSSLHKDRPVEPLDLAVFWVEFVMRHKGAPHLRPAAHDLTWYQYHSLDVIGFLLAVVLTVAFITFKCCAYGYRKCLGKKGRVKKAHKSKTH
Kind of data set: Glucuronidation of isobavachin by recombinant UGT1A9, enzyme kinetics. The data set is classed as in vitro ADME. The conditions noted are these: formation of G1, substrate inhibition model.

For the next data set, the target named is T4, CYP2C8 (Homo sapiens, UniProt P10632).
T4 sequence (P10632 1-490): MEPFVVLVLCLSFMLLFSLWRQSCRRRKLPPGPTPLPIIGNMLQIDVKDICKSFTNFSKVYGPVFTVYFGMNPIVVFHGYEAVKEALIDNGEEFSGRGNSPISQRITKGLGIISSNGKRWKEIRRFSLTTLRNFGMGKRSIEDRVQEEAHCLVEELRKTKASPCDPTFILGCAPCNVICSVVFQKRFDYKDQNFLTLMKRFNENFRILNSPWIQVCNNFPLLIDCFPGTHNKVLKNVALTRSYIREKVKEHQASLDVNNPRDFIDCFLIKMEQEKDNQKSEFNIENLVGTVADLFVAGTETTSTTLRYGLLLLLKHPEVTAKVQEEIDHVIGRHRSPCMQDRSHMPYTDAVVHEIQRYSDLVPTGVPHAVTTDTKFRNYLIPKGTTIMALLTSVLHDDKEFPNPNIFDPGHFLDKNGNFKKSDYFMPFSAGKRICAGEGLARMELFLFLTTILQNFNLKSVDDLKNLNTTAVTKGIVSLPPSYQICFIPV
Kind of data set: Inhibition of CYP2C8. The data set is classed as in vitro ADME. The conditions noted are these: isobavachin 1, 10, 100 μM; substrate paclitaxel (60 μM). In a few lines: (§1)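 Recombinant human CYPs (CYP1A2 and 3A4 at 0.05 mg/ml; CYP2C8 and 2E1 at 0.1 mg/ml) with probe substrate in Tris-HCl 50 mM pH 7.4, MgCl2 5 mM and NADPH 1 mM at 37 °C for 60 min. Run without (control) or with test compound at 1, 10 or 100 μM. Acetonitrile stop; metabolite by UHPLC-TQD-MS; activity versus control, triplicate.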

For another data set, the target named is CYP2C9 (Homo sapiens, UniProt P11712). Kind of data set: Inhibition of CYP2C9. The data set is classed as in vitro ADME.
The next data set has as its target CYP2E1 (Homo sapiens, UniProt P05181). The experiment in a line: Inhibition of CYP2E1. The data set is classed as in vitro ADME. The conditions noted are these: isobavachin 1, 10, 100 μM; substrate chlorzoxazone (200 μM). In a few lines:
as §1

For data set [1] the following is noted: intragastric administration of Psoraleae Fructus extracts (1.2 g/kg); cited from earlier work.

What is called IC50 is the point on the concentration scale where inhibition reaches its midpoint.

Chain of CYP2C9 (P11712 whole entry): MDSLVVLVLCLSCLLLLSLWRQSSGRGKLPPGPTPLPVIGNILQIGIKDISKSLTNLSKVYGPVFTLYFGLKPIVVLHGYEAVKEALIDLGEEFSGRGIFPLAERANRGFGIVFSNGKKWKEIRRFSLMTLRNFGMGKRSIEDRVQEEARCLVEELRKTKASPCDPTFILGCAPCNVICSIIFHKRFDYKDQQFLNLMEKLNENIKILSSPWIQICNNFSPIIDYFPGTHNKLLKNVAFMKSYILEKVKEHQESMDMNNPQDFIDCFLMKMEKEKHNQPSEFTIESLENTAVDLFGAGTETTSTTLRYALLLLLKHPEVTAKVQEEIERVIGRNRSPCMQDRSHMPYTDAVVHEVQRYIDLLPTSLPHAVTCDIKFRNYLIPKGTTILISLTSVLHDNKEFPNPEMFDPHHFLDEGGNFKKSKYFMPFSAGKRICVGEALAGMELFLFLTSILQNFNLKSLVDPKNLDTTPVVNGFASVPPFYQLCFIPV
Chain of CYP2E1 (P05181 whole entry): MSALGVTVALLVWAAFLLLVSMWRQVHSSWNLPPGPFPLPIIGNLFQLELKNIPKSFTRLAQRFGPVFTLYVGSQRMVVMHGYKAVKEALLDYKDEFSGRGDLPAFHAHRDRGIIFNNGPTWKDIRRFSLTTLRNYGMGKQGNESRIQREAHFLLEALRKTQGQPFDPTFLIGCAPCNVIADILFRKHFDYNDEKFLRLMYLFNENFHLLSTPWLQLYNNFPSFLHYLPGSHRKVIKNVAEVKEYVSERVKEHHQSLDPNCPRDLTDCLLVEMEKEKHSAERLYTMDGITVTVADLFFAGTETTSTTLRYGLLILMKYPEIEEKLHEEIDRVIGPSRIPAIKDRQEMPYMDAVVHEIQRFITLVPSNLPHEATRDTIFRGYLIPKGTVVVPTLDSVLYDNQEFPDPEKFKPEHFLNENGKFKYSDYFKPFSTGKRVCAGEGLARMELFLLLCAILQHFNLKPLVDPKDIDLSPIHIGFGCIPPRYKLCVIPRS

With `CC(C)=CCc1c(O)ccc2c1O[C@H](c1ccc(O)cc1)CC2=O` [isobavachin], the Ki at UGT1A6 (formation of G1) was determined as 21.97 ± 5.84 µM; at UGT1A6 (formation of G2), 12.71 ± 2.60 µM; at UGT1A8 (substrate inhibition constant), 17.04 ± 3.36 µM; on UGT1A9 (substrate inhibition constant) it was 38.39 ± 8.88 µM; at CYP2C9 (substrate tolbutamide, mixed-type model (not selected)), 0.27 ± 0.1 µM; at CYP2C9 (substrate tolbutamide, non-competitive model (selected, smallest AIC and SC)), 0.22 ± 0.02 µM. Further, the “CLint (CLmax)” value on UGT1A8 was 46.30 ± 11.05 μl/min per mg; on UGT1A9, 202.62 ± 48.80 μl/min per mg. Moreover, the figures for the Vmax on UGT1A8 and at UGT1A9 were 1607.00 ± 241.00 pmol/min per mg and 3167.00 ± 426.4 pmol/min per mg, respectively. Moreover, the inhibitory effects entry against CYP2C8 and against CYP2E1 was “negligible or weak” in each case. This compound also showed an IC50 against CYP2C9 of 0.04 ± 0.005 µM. Moreover, at CYP2C9 (10 μM isobavachin), the residual activities is on record as 1.04 % of the negative control. Besides, the Inhibition type result at CYP2C9 (based on the smallest AIC and SC values) is given as “non-competitive inhibition mode”. This compound also showed a α on CYP2C9 (substrate tolbutamide, mixed-type model) of 0.70 ± 0.49. Besides, the exposure entry in data set [1] is “about 13.2 nM”.
